Activity calls are given as the source filed them.
Key:
[1] = Drug uptake in BALB/cJ mouse brain at 1 mg/kg after 15 mins; type: ADME, organism-based; set-up: dose 1 mg/kg; conditions: read-out: Drug uptake
[2] = molecular target: T1, Acetylcholine receptor; alpha1/beta1/delta/gamma (Homo sapiens) (UniProt P02708+P07510+P11230+Q07001); assay: Agonist activity at human alpha1beta1gammadelta nAChR expressed in TE671/RD cells at 10 uM by 86Rb+ flux assay; type: functional, cell-based
In short: (§1)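 Human clonal TE671/RD cells endogenously express muscle-type α1*-nAChRs (α1, β1, γ, δ). Cells were kept at low passage (1−26 from frozen stocks). Function was read as 86Rb+ efflux, with agonist and antagonist modes tested up to 10 μM.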

[3] = molecular target: T2, Neuronal acetylcholine receptor; alpha4/beta2 (Homo sapiens, UniProt P17787+P43681); assay: Antagonist activity at human alpha4beta2 nAChR expressed in SH-EP1 cells assessed as inhibition of carbamylcholine induced 86Rb+ ion efflux preincubated for 10 mins prior to carbamylcholine-induction measured after 5 mins by flip-plate technique; type: functional, cell-based
T2 sequence (P17787 whole entry): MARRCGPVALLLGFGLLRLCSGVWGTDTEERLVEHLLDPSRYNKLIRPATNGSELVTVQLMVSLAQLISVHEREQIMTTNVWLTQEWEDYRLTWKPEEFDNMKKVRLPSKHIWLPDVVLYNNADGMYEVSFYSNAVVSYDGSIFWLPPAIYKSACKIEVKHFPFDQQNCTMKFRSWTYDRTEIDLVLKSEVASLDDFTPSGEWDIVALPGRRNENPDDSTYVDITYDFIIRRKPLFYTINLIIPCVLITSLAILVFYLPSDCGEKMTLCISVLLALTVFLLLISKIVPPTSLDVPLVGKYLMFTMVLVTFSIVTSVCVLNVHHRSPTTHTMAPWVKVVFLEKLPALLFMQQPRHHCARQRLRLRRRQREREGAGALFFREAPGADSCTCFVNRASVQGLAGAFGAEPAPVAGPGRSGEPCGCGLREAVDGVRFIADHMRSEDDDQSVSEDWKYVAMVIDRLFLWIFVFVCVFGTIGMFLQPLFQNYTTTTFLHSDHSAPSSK
T2 sequence (P43681 whole entry): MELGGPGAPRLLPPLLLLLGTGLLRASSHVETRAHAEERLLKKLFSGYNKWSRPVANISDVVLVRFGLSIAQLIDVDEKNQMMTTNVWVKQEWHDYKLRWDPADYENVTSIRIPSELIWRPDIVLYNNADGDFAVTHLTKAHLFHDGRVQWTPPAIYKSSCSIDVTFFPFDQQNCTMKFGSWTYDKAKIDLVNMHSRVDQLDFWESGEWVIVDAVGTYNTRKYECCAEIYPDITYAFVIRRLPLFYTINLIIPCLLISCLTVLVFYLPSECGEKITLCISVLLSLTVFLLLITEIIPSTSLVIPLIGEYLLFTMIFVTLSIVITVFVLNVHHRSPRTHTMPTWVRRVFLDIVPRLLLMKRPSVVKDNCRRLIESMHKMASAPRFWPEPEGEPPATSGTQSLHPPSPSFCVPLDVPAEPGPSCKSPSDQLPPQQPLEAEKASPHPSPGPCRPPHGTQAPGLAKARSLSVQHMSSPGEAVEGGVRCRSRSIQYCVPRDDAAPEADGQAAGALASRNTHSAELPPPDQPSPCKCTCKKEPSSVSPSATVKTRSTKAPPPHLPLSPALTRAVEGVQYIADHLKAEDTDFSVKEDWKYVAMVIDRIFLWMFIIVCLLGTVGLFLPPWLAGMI
In short: (§2)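 SH-EP1 human epithelial cells stably transfected with separate human α4 and β2 subunit cDNAs express a mixed population of high-sensitivity (2:3 α4:β2) and low-sensitivity (3:2) α4β2-nAChRs. Cells were kept at low passage (1−26 from frozen stocks). Function was read as 86Rb+ ion flux.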

[4] = molecular target: T2, Neuronal acetylcholine receptor; alpha4/beta2; assay: Agonist activity at human high sensitive and low sensitive alpha4beta2 nAChR expressed in SH-EP1 cells assessed as 86Rb+ ion efflux by flip-plate technique relative to sazetidine-A; type: functional, cell-based
In short: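 SH-EP1-hα4β2 cells (stably transfected human α4 and β2, low passage 1−26) express mixed high- and low-sensitivity α4β2-nAChRs. Efficacy was measured by 86Rb+ flux on this mixed population. High-sensitivity efficacy was extrapolated by defining a reference agonist as 100% full agonist at the HS receptor.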

[5] = molecular target: T3, Neuronal acetylcholine receptor; alpha4/beta2 (Rattus norvegicus, UniProt P09483+P12390); assay: Displacement of [3H] epibatidine from rat alpha4beta2 nAChR expressed in HEK293 cells by liquid scintillation counting; type: cell-based
[6] = molecular target: T3, Neuronal acetylcholine receptor; alpha4/beta2; assay: Displacement of [3H] epibatidine from rat alpha4beta2* nAChR in rat forebrain by liquid scintillation counting
[7] = molecular target: T2, Neuronal acetylcholine receptor; alpha4/beta2; assay: Antagonist activity at human high sensitive and low sensitive alpha4beta2 nAChR expressed in SH-EP1 cells assessed as inhibition of carbamylcholine induced 86Rb+ ion efflux preincubated for 10 mins prior to carbamylcholine-induction measured after 5 mins by flip-plate technique relative to control; type: functional, cell-based; in short: as §2
[8] = molecular target: T4, Neuronal acetylcholine receptor; alpha3/beta4 (Rattus norvegicus, UniProt P04757+P12392); assay: Displacement of [3H] epibatidine from rat alpha3beta4 nAChR expressed in HEK293 cells by liquid scintillation counting; type: cell-based
T4 sequence (P04757 whole entry): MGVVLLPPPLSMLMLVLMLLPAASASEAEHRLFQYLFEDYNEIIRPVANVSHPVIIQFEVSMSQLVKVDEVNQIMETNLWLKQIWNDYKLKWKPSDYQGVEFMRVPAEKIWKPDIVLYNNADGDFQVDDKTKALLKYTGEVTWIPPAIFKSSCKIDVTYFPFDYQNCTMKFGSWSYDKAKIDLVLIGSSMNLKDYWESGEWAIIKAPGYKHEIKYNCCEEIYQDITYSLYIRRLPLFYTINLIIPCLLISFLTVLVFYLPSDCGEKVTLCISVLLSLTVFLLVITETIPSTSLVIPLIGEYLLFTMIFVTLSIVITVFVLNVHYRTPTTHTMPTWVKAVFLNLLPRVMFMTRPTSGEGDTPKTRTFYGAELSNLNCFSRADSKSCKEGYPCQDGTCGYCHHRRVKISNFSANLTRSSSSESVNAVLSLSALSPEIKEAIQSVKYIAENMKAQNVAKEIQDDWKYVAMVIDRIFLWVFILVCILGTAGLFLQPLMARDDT
T4 sequence (P12392 whole entry): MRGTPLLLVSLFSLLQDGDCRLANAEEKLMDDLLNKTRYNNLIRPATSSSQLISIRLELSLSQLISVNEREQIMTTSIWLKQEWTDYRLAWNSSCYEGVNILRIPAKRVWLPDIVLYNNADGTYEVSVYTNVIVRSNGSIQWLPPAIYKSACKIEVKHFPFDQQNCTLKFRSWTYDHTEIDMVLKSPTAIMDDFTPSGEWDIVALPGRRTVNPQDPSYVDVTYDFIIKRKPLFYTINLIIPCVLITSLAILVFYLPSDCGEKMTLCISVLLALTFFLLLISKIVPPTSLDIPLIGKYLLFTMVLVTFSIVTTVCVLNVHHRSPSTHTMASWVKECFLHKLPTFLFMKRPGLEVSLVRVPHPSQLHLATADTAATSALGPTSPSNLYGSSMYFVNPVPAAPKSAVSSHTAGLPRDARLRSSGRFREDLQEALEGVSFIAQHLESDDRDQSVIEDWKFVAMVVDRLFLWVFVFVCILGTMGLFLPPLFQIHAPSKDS

[9] = molecular target: T5, Neuronal acetylcholine receptors; alpha-3/beta-4, alpha-5, beta-2 (Homo sapiens) (UniProt P17787+P30926+P32297+P30532); assay: Antagonist activity at alpha3beta4alpha5beta2 in human SH-SY5Y cells at 10 uM by 86Rb+ flux assay; type: functional, cell-based
T5 sequence (P17787 whole entry, looked up): as the sequence (P17787 whole entry) above
T5 sequence (P30532 whole entry, looked up): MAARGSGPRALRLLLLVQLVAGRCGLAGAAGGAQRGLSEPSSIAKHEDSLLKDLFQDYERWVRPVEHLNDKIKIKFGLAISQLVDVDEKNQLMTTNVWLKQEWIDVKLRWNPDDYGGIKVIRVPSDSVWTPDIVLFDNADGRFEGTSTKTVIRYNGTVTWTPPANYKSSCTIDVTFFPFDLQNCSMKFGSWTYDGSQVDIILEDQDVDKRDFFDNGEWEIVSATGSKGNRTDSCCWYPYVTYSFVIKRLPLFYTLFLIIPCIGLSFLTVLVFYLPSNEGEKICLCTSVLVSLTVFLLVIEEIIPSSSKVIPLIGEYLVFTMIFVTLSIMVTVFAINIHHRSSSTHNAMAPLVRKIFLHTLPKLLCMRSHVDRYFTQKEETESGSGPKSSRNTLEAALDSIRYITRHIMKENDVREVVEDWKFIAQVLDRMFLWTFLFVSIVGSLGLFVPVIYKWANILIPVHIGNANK
T5 sequence (P30926 whole entry, looked up): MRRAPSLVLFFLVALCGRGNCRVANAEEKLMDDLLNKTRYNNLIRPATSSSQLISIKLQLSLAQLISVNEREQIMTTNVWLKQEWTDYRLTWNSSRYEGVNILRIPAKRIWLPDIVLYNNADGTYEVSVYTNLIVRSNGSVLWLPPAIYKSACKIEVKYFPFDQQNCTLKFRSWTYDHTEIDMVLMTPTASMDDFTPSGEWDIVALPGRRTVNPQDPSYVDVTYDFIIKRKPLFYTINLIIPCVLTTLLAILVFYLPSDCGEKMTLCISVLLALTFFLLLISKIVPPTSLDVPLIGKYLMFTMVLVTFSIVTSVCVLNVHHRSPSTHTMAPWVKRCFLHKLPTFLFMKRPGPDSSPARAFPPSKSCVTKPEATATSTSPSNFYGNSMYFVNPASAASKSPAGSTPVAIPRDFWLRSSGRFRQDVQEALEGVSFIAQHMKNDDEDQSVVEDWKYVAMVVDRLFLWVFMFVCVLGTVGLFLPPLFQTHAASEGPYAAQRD
T5 sequence (P32297 whole entry, looked up): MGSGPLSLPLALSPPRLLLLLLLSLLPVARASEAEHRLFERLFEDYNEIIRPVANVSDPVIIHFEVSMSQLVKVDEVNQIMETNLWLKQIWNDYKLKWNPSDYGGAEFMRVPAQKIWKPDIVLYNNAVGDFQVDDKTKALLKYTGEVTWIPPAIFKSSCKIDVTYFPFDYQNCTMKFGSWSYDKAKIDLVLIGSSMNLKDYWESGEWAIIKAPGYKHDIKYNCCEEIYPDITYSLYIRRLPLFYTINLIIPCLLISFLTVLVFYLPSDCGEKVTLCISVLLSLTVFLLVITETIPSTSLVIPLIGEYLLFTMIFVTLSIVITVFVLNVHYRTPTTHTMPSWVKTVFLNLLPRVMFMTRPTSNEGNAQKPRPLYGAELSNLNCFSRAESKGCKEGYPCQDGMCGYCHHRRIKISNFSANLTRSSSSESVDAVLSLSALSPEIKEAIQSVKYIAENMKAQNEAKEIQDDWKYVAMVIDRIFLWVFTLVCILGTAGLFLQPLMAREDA
In short: (§3)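 Human neuroblastoma SH-SY5Y cells endogenously express α3β4* nAChRs (α3, β4, probably α5, sometimes β2); their α7 receptors give no signal under these conditions. Cells were kept at low passage (1−26 from frozen stocks). Function was read as 86Rb+ efflux, with agonist and antagonist modes tested up to 10 μM.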

[10] = molecular target: T5, Neuronal acetylcholine receptors; alpha-3/beta-4, alpha-5, beta-2 (Homo sapiens); assay: Agonist activity at alpha3beta4alpha5beta2 in human SH-SY5Y cells at 10 uM by 86Rb+ flux assay; type: functional, cell-based; in short: as §3
[11] = molecular target: T1, Acetylcholine receptor; alpha1/beta1/delta/gamma (Homo sapiens); assay: Antagonist activity at human alpha1beta1gammadelta nAChR expressed in TE671/RD cells at 10 uM by 86Rb+ flux assay; type: functional, cell-based; in short: as §1
[12] = molecular target: T2, Neuronal acetylcholine receptor; alpha4/beta2; assay: Partial agonist activity at human high sensitive alpha4beta2 nAChR expressed in SH-EP1 cells assessed as 86Rb+ ion efflux by flip-plate technique relative to sazetidine-A; type: functional, cell-based
In short: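 86Rb+ ion flux in SH-EP1 cells stably transfected with separate human α4 and β2 subunit cDNAs, expressing a mixture of high- and low-sensitivity α4β2 nAChRs. Cells kept at low passage (1−26). Efficacy at the HS form extrapolated relative to a reference agonist defined as a 100% full agonist.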

[13] = species: Rattus norvegicus; assay: Selectivity ratio of Ki for rat alpha3beta4 to Ki for rat alpha4beta2
In short: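 Ki values from [3H]epibatidine competition binding at heterologously expressed rat nAChR subtypes, using the PDSP protocol; selectivity taken as the α3β4/α4β2 Ki ratio.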

[14] = molecular target: T2, Neuronal acetylcholine receptor; alpha4/beta2; assay: Agonist activity at human alpha4beta2 nAChR expressed in SH-EP1 cells assessed as 86Rb+ ion efflux after 9.5 mins by flip-plate technique; type: functional, cell-based; in short: as §2
[15] = Drug uptake in BALB/cJ mouse brain at 3 mg/kg after 15 mins; type: ADME, organism-based; set-up: dose 3 mg/kg; conditions: read-out: Drug uptake
[16] = molecular target: T3, Neuronal acetylcholine receptor; alpha4/beta2; assay: Displacement of [3H] epibatidine from rat alpha4beta2* nAChR in rat forebrain by beta scintillation counting
[17] = molecular target: Neuronal acetylcholine receptor subunit alpha-7 (Homo sapiens) (UniProt P36544); assay: Displacement of [3H]epibatidine from human alpha7 nAChR expressed in SH-EP1 cells at 10 uM by beta scintillation counting; type: cell-based
In short: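 Membranes from SH-EP1 cells heterologously expressing human α7 nAChRs; test ligand at 10 μM competing with 10 nM [3H]epibatidine; protocol similar to the PDSP one.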

[18] = molecular target: Neuronal acetylcholine receptor; alpha4/beta4 (Rattus norvegicus, UniProt P09483+P12392); assay: Displacement of [3H] epibatidine from rat alpha4beta4 nAChR by beta scintillation counting; type: protein-complex assay
[19] = molecular target: Neuronal acetylcholine receptor; alpha3/beta2 (Rattus norvegicus, UniProt P04757+P12390); assay: Displacement of [3H] epibatidine from rat alpha3beta2 nAChR by beta scintillation counting; type: protein-complex assay
Sequence of Neuronal acetylcholine receptor; alpha3/beta2 (P04757 whole entry): as the sequence (P04757 whole entry) above
Sequence of Neuronal acetylcholine receptor; alpha3/beta2 (P12390 whole entry): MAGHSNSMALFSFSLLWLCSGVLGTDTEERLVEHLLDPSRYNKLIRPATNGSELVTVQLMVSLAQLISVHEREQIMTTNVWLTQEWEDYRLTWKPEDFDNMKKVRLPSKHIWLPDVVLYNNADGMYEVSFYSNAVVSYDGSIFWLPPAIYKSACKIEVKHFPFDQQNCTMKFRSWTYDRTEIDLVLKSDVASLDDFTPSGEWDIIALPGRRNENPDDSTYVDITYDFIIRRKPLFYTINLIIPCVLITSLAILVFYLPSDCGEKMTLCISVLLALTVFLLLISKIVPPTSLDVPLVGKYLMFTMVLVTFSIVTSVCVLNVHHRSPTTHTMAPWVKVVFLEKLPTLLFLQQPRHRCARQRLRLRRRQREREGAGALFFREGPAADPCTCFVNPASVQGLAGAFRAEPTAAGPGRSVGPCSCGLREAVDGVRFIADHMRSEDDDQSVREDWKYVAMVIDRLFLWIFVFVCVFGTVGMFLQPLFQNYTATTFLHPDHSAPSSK

[20] = molecular target: T4, Neuronal acetylcholine receptor; alpha3/beta4; assay: Displacement of [3H] epibatidine from rat alpha3beta4 nAChR by beta scintillation counting; type: protein-complex assay
[21] = molecular target: T3, Neuronal acetylcholine receptor; alpha4/beta2; assay: Displacement of [3H] epibatidine from rat alpha4beta2 nAChR by beta scintillation counting; type: protein-complex assay
[22] = molecular target: Neuronal acetylcholine receptor; alpha2/beta2 (Rattus norvegicus, UniProt P12389+P12390); assay: Displacement of [3H] epibatidine from rat alpha2beta2 nAChR by beta scintillation counting; type: protein-complex assay
Sequence of Neuronal acetylcholine receptor; alpha2/beta2 (P12389 whole entry): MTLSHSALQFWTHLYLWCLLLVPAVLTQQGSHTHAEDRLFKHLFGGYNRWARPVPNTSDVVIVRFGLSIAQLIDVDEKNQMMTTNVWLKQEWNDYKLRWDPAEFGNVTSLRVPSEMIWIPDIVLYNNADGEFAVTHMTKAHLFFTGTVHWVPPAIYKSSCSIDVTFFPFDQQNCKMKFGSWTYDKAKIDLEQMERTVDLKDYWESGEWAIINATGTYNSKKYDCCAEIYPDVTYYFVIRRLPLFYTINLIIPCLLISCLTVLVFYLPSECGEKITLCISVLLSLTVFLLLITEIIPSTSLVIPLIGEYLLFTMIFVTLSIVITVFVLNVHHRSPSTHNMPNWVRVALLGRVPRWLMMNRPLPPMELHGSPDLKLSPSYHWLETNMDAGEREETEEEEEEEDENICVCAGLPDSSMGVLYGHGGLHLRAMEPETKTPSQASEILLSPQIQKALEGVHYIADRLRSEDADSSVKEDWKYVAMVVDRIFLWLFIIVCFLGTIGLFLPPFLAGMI
Sequence of Neuronal acetylcholine receptor; alpha2/beta2 (P12390 whole entry): as the sequence (P12390 whole entry) above

[23] = molecular target: Neuronal acetylcholine receptor; alpha2/beta4 (Rattus norvegicus, UniProt P12389+P12392); assay: Displacement of [3H] epibatidine from rat alpha2beta4 nAChR by beta scintillation counting; type: protein-complex assay
Sequence of Neuronal acetylcholine receptor; alpha2/beta4 (P12389 whole entry): as the sequence (P12389 whole entry) above
Sequence of Neuronal acetylcholine receptor; alpha2/beta4 (P12392 whole entry): as the sequence (P12392 whole entry) above

SMILES	Activity [2]	IC50 [3]	Efficacy [4]	Efficacy [7]	Activity [9]	Activity [10]	Activity [11]	Efficacy [12]	Ratio Ki [13]	EC50 [14]	Ki [16]	Ki [18]	Ki [19]	Ki [20]	Ki [21]	Ki [22]	Ki [23]	further results
OCCCCC#Cc1cncc(OC[C@@H]2CCN2)c1	inactive	4.8 nM	55%	63%	inactive	inactive	inactive	100%	24000	5.8 nM	–	–	–	–	–	–	–	concentration at 0.25 h [1]: 3 ng/g; Ki [5]: 0.4 nM; Ki [6]: 0.9 nM; Ki [8]: 1000 nM; concentration at 0.25 h [15]: 10 ng/g
O=C(OCC[C@H]1C[C@@H]1c1cncc(OC[C@@H]2CCN2)c1)N1CCCC1	inactive	48.5 nM	23%	84%	inactive	inactive	inactive	69%	> 100000	44.4 nM	4 nM	162 nM	21.5 nM	> 10000 nM	0.8 nM	1.5 nM	2330 nM	%max [17]: 30%
O=C(Nc1ccccc1)OCC[C@H]1C[C@@H]1c1cncc(OC[C@@H]2CCN2)c1	inactive	50.2 nM	24%	87%	inactive	inactive	inactive	78%	14800	48.9 nM	5.9 nM	551 nM	24.4 nM	8850 nM	0.6 nM	1.2 nM	241 nM	–
CN1CCC[C@H]1c1cccnc1	inactive	–	–	–	inactive	inactive	inactive	–	–	–	–	–	–	–	–	–	–	–
O=C(NC1CC1)OCC[C@H]1C[C@@H]1c1cncc(OC[C@@H]2CCN2)c1	inactive	19.6 nM	27%	82%	inactive	inactive	inactive	80%	> 100000	23.3 nM	2.4 nM	234 nM	16 nM	> 10000 nM	0.7 nM	0.9 nM	720 nM	–
CN(C)C(=O)OCC[C@H]1C[C@@H]1c1cncc(OC[C@@H]2CCN2)c1	inactive	19.1 nM	15%	85%	inactive	inactive	inactive	71%	> 100000	18.2 nM	2.1 nM	281 nM	15 nM	> 10000 nM	0.4 nM	0.3 nM	261 nM	–
OCC[C@@H]1C[C@H]1c1cncc(OC[C@@H]2CCN2)c1	inactive	50.9 nM	10%	69%	inactive	inactive	inactive	65%	1500	34.6 nM	3.7 nM	29 nM	17 nM	1040 nM	0.7 nM	0.5 nM	65 nM	–
COCC[C@@H]1C[C@H]1c1cncc(OC[C@@H]2CCN2)c1	inactive	50.4 nM	8%	75%	inactive	inactive	inactive	62%	> 16700	43.1 nM	6.2 nM	96.5 nM	20 nM	> 10000 nM	0.6 nM	0.5 nM	405 nM	–
